ChEMBL document CHEMBL1152910, “Synthesis and structure-activity relationships of phenothiazine carboxylic acids having pyrimidine-dione as novel histamine H(1) antagonists” (Bioorg Med Chem Lett, 2009)

How the values were obtained:
[1] = test system: Mus musculus; experiment: Antiinflammatory activity in BALB/c mouse model assessed as inhibition of ovalbumin-induced ear swelling at 30 mg/kg, po administered 60 mins before ovalbumin challenge measured 1 hr after elicitation by immediate type reaction assay; type: functional
Method in brief: (§1)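 Female BALB/c mice, 8 weeks old, sensitized by i.p. OVA with alum; two weeks later compound suspended in 0.5% MC given orally 60 min before OVA injection into the ear.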

[2] = species: Mus musculus; experiment: animal or person; type: functional; settings: ddY, route oral
[3] = Apparent permeability from apical to basolateral side of human Caco-2 cells after 120 mins
[4] = test system: Mus musculus; experiment: Antiinflammatory activity in BALB/c mouse model assessed as inhibition of ovalbumin-induced ear swelling at 30 mg/kg, po administered 60 mins before ovalbumin challenge measured 24 hrs after elicitation by late type reaction assay; type: functional; method in brief: as §1
[5] = test system: Mus musculus; experiment: Antiinflammatory activity in BALB/c mouse model assessed as inhibition of ovalbumin-induced ear swelling at 10 mg/kg, po administered 60 mins before ovalbumin challenge measured 24 hrs after elicitation by late type reaction assay; type: functional; method in brief: as §1
[6] = test system: Mus musculus; experiment: Antiinflammatory activity in BALB/c mouse model assessed as inhibition of ovalbumin-induced ear swelling at 10 mg/kg, po administered 60 mins before ovalbumin challenge measured 1 hr after elicitation by immediate type reaction assay; type: functional; method in brief: as §1
[7] = Protein binding in rat by equilibrium dialysis; type: ADME, organism-based; settings: read-out: PB (converted)
Method in brief: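 Protein binding (%) determined by equilibrium dialysis.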

[8] = target: T1, Histamine H1 receptor (Homo sapiens, UniProt P35367); experiment: Displacement of [3H]pyrilamine from human recombinant histamine H1 receptor expressed in CHOK1 cells by scintillation counting; type: cell-based, CHO-K1
T1 sequence (P35367 whole entry): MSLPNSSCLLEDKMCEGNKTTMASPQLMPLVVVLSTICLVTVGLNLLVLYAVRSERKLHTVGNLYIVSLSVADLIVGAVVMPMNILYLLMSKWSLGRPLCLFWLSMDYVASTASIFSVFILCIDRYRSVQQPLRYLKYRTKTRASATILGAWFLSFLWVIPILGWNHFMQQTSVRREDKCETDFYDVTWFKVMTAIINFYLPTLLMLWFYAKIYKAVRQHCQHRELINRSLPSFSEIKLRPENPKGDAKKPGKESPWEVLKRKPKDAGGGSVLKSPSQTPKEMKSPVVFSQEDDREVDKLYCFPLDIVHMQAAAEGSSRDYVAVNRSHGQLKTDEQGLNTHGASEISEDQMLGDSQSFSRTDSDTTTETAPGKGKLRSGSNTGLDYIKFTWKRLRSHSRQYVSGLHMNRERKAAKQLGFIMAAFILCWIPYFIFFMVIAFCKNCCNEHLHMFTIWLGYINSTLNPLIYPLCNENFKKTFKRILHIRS

[9] = Oral bioavailability in rat; type: ADME, organism-based; settings: in vivo
[10] = test system: Mus musculus; experiment: Antiinflammatory activity in po dosed BALB/c mouse model assessed as inhibition of ovalbumin-induced ear swelling administered 60 mins before ovalbumin challenge measured 24 hrs after elicitation by late type reaction assay; type: functional, organism-based; method in brief: as §1
[11] = test system: Mus musculus; experiment: Antiinflammatory activity in po dosed BALB/c mouse model assessed as inhibition of ovalbumin-induced ear swelling administered 60 mins before ovalbumin challenge measured 1 hr after elicitation by immediate type reaction assay; type: functional, organism-based; method in brief: as §1
[12] = test system: Mus musculus; experiment: In vivo antihistaminic activity at histamine H1 receptor in ddY mouse assessed as inhibition of histamine-induced skin vascular permeability at 10 mg/kg, po administered 1 hr before histamine challenge measured after 30 mins by Evan's blue staining; type: functional
[13] = target: T1, Histamine H1 receptor; experiment: Inhibition of histamine H1 receptor

Papp A→B at 2 h [3] [×10⁻⁶ cm/s] | fraction unbound [7] | IC50 [8] [nM] | bioavailability [9] [%] | SMILES | inhibition in vivo at 3 mg/kg [2] [%] | inhibition in vivo at 10 mg/kg [5] [%] | inhibition in vivo at 10 mg/kg [6] [%] | further results
11.1 | – | – | – | CN1CCC(=C2c3ccccc3CC(=O)c3sccc32)CC1.O=C(O)/C=C/C(=O)O [KETOTIFEN FUMARATE] | 98 | 3 | 119 | inhibition in vivo at 30 mg/kg [1]: 106%; inhibition in vivo at 30 mg/kg [4]: -4%
0.5 | 0.047 | 88 | – | Cn1c(N2CCCN(CCCN3c4ccccc4Sc4ccc(OCC(=O)O)cc43)CC2)cc(=O)n(C)c1=O | – | – | – | –
6.9 | 0.022 | 72 | 10 | CC(C(=O)O)c1ccc2c(c1)N(CCCN1CCCN(c3cc(=O)n(C)c(=O)n3C)CC1)c1ccccc1S2 (centres undefined) | 79 | – | – | –
4.7 | – | 41 | 30 | Cn1c(C2=CCN(CCCN3c4ccccc4Sc4ccc(CC(=O)O)cc43)CC2)cc(=O)n(C)c1=O | 82 | 12 | 86 | –
12.3 | 0.022 | 40 | 27 | Cn1c(N2CCN(CCCN3c4ccccc4Sc4ccc(CC(=O)O)cc43)CC2)cc(=O)n(C)c1=O | 61 | 64 | 73 | inhibition [10]: Dose-dependent effect; inhibition [11]: Dose-dependent effect
5.5 | 0.051 | 23 | 19 | Cn1c(N2CCCN(CCCN3c4ccccc4Sc4ccc(CC(=O)O)cc43)CC2)cc(=O)n(C)c1=O | 53 | 12 | 16 | –
9.9 | 0.006 | 37 | 17 | Cn1c(N2CCN(CCCN3c4ccccc4Sc4ccc(C(=O)O)cc43)CC2)cc(=O)n(C)c1=O | – | 65 | 47 | inhibition in vivo at 10 mg/kg [12]: 39%
0.4 | – | 46 | – | Cn1c(NCCCN2CCC(CN3c4ccccc4Sc4ccc(C(=O)O)cc43)CC2)cc(=O)n(C)c1=O | – | – | – | –
0.5 | – | > 500 | – | Cn1c(N2CCCN(CCCN3c4ccccc4Sc4cccc(C(=O)O)c43)CC2)cc(=O)n(C)c1=O | – | – | – | –
5.1 | 0.001 | 105 | 51 | Cn1c(N2CCN(CCCN3c4ccccc4Sc4ccc(CCC(=O)O)cc43)CC2)cc(=O)n(C)c1=O | 51 | – | – | –
4.9 | – | 124 | – | Cn1c(N2CCN(CCN3c4ccccc4Sc4ccc(C(=O)O)cc43)CC2)cc(=O)n(C)c1=O | – | – | – | –
4.7 | 0.012 | 23 | 7 | Cn1c(N2CCCN(CCCN3c4ccccc4Sc4ccc(C(=O)O)cc43)CC2)cc(=O)n(C)c1=O | 14 | 53 | 50 | –
4.2 | 0.166 | 28 | 25 | Cn1c(NCCCN2CCC(Oc3ccc(Cl)c(Cl)c3)CC2)cc(=O)n(C)c1=O | – | – | – | IC50 [13]: 58 nM; inhibition in vivo at 10 mg/kg [12]: 69%; inhibition in vivo at 30 mg/kg [1]: 72%; inhibition in vivo at 30 mg/kg [4]: 61%
20.3 | 0.001 | 35 | 16 | Cn1c(N2CCN(CCCCN3c4ccccc4Sc4ccc(C(=O)O)cc43)CC2)cc(=O)n(C)c1=O | – | – | – | inhibition in vivo at 10 mg/kg [12]: 43%
22.3 | – | 41 | 14 | CCC(C(=O)O)c1ccc2c(c1)N(CCCN1CCCN(c3cc(=O)n(C)c(=O)n3C)CC1)c1ccccc1S2 (centres undefined) | 51 | – | – | –
0.6 | – | 53 | – | CN(CCCN1CCC(CN2c3ccccc3Sc3ccc(C(=O)O)cc32)CC1)c1cc(=O)n(C)c(=O)n1C | – | – | – | –
– | – | – | – | C[C@]12C=CC(=O)C=C1CC[C@@H]1[C@@H]2[C@@H](O)C[C@@]2(C)[C@H]1CC[C@]2(O)C(=O)CO [PREDNISOLONE] | – | 81 | 22 | –
7.1 | – | 323 | – | Cn1c(N2CCCN(CCCN3c4ccccc4Sc4ccc(/C=C\C(=O)O)cc43)CC2)cc(=O)n(C)c1=O | – | – | – | –
7.7 | 0.012 | 69 | 7 | Cn1c(N2CCCN(CCCN3c4ccccc4Sc4ccc(CCC(=O)O)cc43)CC2)cc(=O)n(C)c1=O | 51 | 49 | 79 | –
0.5 | – | > 500 | – | Cn1c(N2CCCN(CCCN3c4ccccc4Sc4c(C(=O)O)cccc43)CC2)cc(=O)n(C)c1=O | – | – | – | –
– | – | – | – | Cn1c(NCCCN2CCC(Oc3ccc(Cl)cc3C(=O)O)CC2)cc(=O)n(C)c1=O | – | – | – | IC50 [13]: > 1000 nM
– | – | – | – | CC(C)(C(=O)O)c1ccc(C(O)CCCN2CCC(C(O)(c3ccccc3)c3ccccc3)CC2)cc1 (centres undefined) [FEXOFENADINE] | – | 6 | 61 | –
9.9 | 0.045 | 123 | – | Cn1c(N2CCCN(CCCN3c4ccccc4Sc4ccc(C(C)(C)C(=O)O)cc43)CC2)cc(=O)n(C)c1=O | – | – | – | –
